Assay results from ChEMBL document CHEMBL1144767, “Characterization of chemical libraries for luciferase inhibitory activity” (J Med Chem, 2008).
Calls of active or inactive are those of the source. The rule behind the calls is not given here.

Legend:
[1] = biological target: T1, Luciferin 4-monooxygenase (Photinus pyralis, UniProt P08659); experiment: Inhibition of Photinus pyralis luciferase by PK-Light assay
[2] = Inhibition of Renilla reniformis luciferase
[3] = biological target: T1, Luciferin 4-monooxygenase; experiment: Inhibition of Photinus pyralis luciferase by BrightGlo reporter gene assay
Summary of the method: (§1)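 5 nM purified P. pyralis luciferase in SteadyGlo or BrightGlo reporter-gene reagent; no extra ATP or D-luciferin added. 1536-well luminescence. Curves from 16 two-fold concentrations in duplicate, repeated on two or three separate days.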

[4] = biological target: T1, Luciferin 4-monooxygenase; experiment: Inhibition of Photinus pyralis luciferase by Easy lite assay
Summary of the method: (§2)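 Detection by 2 µL of EasyLite or Kinase-Glo reagent (Kinase-Glo containing P. pennsylvanica luciferase). 1536-well luminescence. 16 two-fold concentrations, duplicate wells, repeated on two or three days.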

[5] = biological target: T1, Luciferin 4-monooxygenase; experiment: Inhibition of Photinus pyralis luciferase by Steady-Glo reporter gene assay; summary of the method: as §1
[6] = biological target: T2, Luciferin 4-monooxygenase (Photuris pensylvanica, UniProt Q27757); experiment: Inhibition of luciferase Photuris pennsylvanica by Promega Kinase-Glo assay; summary of the method: as §2
T2 sequence (Q27757 whole entry): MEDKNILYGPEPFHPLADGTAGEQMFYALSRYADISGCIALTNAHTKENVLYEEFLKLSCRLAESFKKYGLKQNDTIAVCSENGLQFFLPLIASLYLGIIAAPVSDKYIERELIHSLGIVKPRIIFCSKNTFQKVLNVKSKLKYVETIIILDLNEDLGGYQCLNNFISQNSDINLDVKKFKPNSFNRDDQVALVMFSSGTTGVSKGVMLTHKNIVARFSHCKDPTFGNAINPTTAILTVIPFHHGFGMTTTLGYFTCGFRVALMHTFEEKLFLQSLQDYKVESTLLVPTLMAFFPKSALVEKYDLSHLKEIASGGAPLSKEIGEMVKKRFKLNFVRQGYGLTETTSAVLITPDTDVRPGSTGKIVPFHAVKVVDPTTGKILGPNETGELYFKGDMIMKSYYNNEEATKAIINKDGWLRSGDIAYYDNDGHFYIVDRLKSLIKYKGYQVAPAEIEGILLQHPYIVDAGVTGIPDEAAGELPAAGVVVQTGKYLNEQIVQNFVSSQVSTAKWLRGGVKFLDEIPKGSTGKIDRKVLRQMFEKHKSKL

[7] = biological target: T1, Luciferin 4-monooxygenase; experiment: Inhibition of Photinus pyralis luciferase
[8] = biological target: Luciferin 4-monooxygenase (Photinus pyralis) (UniProt P08659); experiment: Inhibition of […] luciferase at 100 uM
Sequence of Luciferin 4-monooxygenase (Photinus pyralis) (P08659 whole entry): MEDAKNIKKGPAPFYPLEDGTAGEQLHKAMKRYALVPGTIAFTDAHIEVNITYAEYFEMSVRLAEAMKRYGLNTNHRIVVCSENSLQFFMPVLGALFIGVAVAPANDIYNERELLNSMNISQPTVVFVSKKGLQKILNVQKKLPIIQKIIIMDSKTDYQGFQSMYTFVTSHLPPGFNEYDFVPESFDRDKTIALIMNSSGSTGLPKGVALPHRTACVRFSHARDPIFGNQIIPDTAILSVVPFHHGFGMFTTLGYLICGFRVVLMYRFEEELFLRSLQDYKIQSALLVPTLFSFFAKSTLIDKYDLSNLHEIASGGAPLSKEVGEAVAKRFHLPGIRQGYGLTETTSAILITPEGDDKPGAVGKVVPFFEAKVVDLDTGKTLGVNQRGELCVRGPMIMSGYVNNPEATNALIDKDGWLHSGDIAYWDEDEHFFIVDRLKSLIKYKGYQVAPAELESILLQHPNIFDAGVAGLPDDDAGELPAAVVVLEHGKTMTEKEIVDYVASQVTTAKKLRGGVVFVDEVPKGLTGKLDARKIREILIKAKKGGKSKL
Summary of the method: (§3)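 Light attenuation in two-chamber quartz cuvette at room temperature. One half holds the reaction, the other holds compound in the same buffer. Firefly reaction: 100 µM ATP and D-luciferin, 100 nM enzyme, 5 nm slit. Renilla reaction: 50 µM coelenterazine, 100 nM enzyme, 10 nm slit. Emission scanned 400–700 nm in 2 nm steps, 0.1 s integration. Compounds 2-fold diluted from 100 µM.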

[9] = biological target: Luciferin 4-monooxygenase (Photinus pyralis) (UniProt P08659); experiment: Inhibition of […] luciferase at 20 uM assessed as quenching of luminescence; set-up: scale not given: the % may be the effect or the level left; summary of the method: as §3
Renilla reniformis = experiment: Inhibition of Renilla reniformis luciferase at 20 uM assessed as quenching of luminescence; set-up: scale not given: the % may be the effect or the level left; summary of the method: as §3

T1 sequence (P08659 whole entry): as above

Cc1ccc(O)c(/N=N/c2ccccc2)n1
IC50 [1]: 1.7 µM
IC50 [2]: 36 µM
IC50 [3]: 2 µM
IC50 [4]: 1.26 µM
IC50 [5]: 1.6 µM
IC50 [6]: 1.8 µM
IC50 [7]: 4.5 µM
Activity [8]: inactive

Cc1cc(-c2ccc(/N=N/c3ccc4c(S(=O)(=O)O)cc(S(=O)(=O)O)c(N)c4c3O)c(C)c2)ccc1/N=N/c1ccc2c(S(=O)(=O)O)cc(S(=O)(=O)O)c(N)c2c1O [EVANS BLUE]
IC50 [1]: 6.9 µM
IC50 [2]: 10 µM
Activity [9]: 50%
IC50 [3]: 17 µM
IC50 [4]: 7.6 µM
IC50 [5]: 22 µM
IC50 [6]: 20 µM
IC50 [7]: 1.7 µM
Activity (Renilla reniformis): 50%
